Our source for the SUV values is ChEMBL document CHEMBL1154674, “Synthesis and evaluation of three 18F-labeled aminophenylbenzothiazoles as amyloid imaging agents” (J Med Chem, 2009).

Common to all, as to assay type: ADME, organism-based, Macaca mulatta
Series [1] is described as follows: Drug level in normal rhesus monkey cerebellum assessed as standard uptake value at 152.9 MBq, iv after 22.5 mins by microPET. Particulars: in vivo, 0.375 h. Put shortly: (§1)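 One normal rhesus monkey received each tracer via the vena saphena, with 1 day between injections. Dynamic μPET ran 180 min for 18F tracers (5×60 s, 5×120 s, 9×300 s, 12×600 s) and 90 min for the 11C tracer (5×60 s, 5×120 s, 9×300 s, 3×600 s). Filtered back-projection reconstruction (RAMP filter) was used. Time-activity curves were drawn to give regional SUV.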

Series [2] can be described thus: Drug level in normal rhesus monkey cerebellum assessed as standard uptake value at 152.9 MBq, iv after 47.5 mins by microPET. Particulars: in vivo. Put shortly: as §1
Series [3] is described as follows: Drug level in normal rhesus monkey frontal cortex assessed as standard uptake value at 152.9 MBq, iv after 1.5 mins by microPET. The settings on record: in vivo, 0.025 h. Put shortly:
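One normal rhesus monkey, tracer given iv via the vena saphena (152.9 MBq), with at least 1 day between tracer injections. Dynamic brain μPET over 90 min used frames of 5 × 60 s, 5 × 120 s, 9 × 300 s and 3 × 600 s. Images were reconstructed by filtered back projection with a RAMP filter. Regional time-activity curves were expressed as SUV.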

Series [4] is described as follows: Drug level in normal rhesus monkey pons assessed as standard uptake value at 152.9 MBq, iv after 2.5 mins by microPET. Particulars: in vivo.
Series [5] is described as follows: Drug level in normal rhesus monkey pons assessed as standard uptake value at 152.9 MBq, iv after 75 mins by microPET. Particulars: in vivo, 1.25 h.
Series [6] in a line: Drug level in normal rhesus monkey parietal cortex assessed as standard uptake value at 152.9 MBq, iv after 57.5 mins by microPET. Particulars: in vivo.
Series [7] can be described thus: Drug level in normal rhesus monkey pons assessed as standard uptake value at 109.4 MBq, iv after 27.5 mins by microPET. The settings on record: in vivo.
Series [8] in a line: Drug level in normal rhesus monkey pons assessed as standard uptake value at 109.4 MBq, iv after 37.5 mins by microPET. The settings on record: in vivo, 0.625 h.
Series [9] in a line: Drug level in normal rhesus monkey thalamus assessed as standard uptake value at 109.4 MBq, iv after 3.5 mins by microPET. The settings on record: in vivo.
A short description of series [10]: Drug level in normal rhesus monkey thalamus assessed as standard uptake value at 109.4 MBq, iv after 32.5 mins by microPET. Particulars: in vivo.
A short description of series [11]: Drug level in normal rhesus monkey thalamus assessed as standard uptake value at 109.4 MBq, iv after 81 mins by microPET. Particulars: in vivo, 1.35 h.
Series [12] in a line: Drug level in normal rhesus monkey frontal cortex assessed as standard uptake value at 109.4 MBq, iv after 123 mins by microPET. The settings on record: in vivo, 2.05 h.
Series [13] is described as follows: Drug level in normal rhesus monkey white matter assessed as standard uptake value at 109.4 MBq, iv after 0.375 mins by microPET. The settings on record: in vivo, 22 s.
A short description of series [14]: Drug level in normal rhesus monkey white matter assessed as standard uptake value at 109.4 MBq, iv after 1.5 mins by microPET. Particulars: in vivo, 0.025 h.
Series [15] in a line: Drug level in normal rhesus monkey white matter assessed as standard uptake value at 109.4 MBq, iv after 3.5 mins by microPET. Particulars: in vivo.
A short description of series [16]: Drug level in normal rhesus monkey parietal cortex assessed as standard uptake value at 109.4 MBq, iv after 15.5 mins by microPET. The settings on record: in vivo.
A short description of series [17]: Drug level in normal rhesus monkey parietal cortex assessed as standard uptake value at 109.4 MBq, iv after 52.5 mins by microPET. Particulars: in vivo, 0.875 h.
Series [18] is described as follows: Drug level in normal rhesus monkey parietal cortex assessed as standard uptake value at 109.4 MBq, iv after 123 mins by microPET. The settings on record: in vivo, 2.05 h.
Series [19] is described as follows: Drug level in normal rhesus monkey thalamus assessed as standard uptake value at 96.3 MBq, iv after 12 mins by microPET. Particulars: in vivo, 0.2 h.
A short description of series [20]: Drug level in normal rhesus monkey thalamus assessed as standard uptake value at 96.3 MBq, iv after 65 mins by microPET. The settings on record: in vivo.
Series [21] is described as follows: Drug level in normal rhesus monkey thalamus assessed as standard uptake value at 96.3 MBq, iv after 135 mins by microPET. Particulars: in vivo, 2.25 h.
The nature of series [22]: Drug level in normal rhesus monkey thalamus assessed as standard uptake value at 96.3 MBq, iv after 165 mins by microPET. The settings on record: in vivo, 2.75 h.
The nature of series [23]: Drug level in normal rhesus monkey pons assessed as standard uptake value at 96.3 MBq, iv after 65 mins by microPET. The settings on record: in vivo.
A short description of series [24]: Drug level in normal rhesus monkey pons assessed as standard uptake value at 96.3 MBq, iv after 85 mins by microPET. The settings on record: in vivo.
A short description of series [25]: Drug level in normal rhesus monkey frontal cortex assessed as standard uptake value at 96.3 MBq, iv after 42.5 mins by microPET. Particulars: in vivo.
Series [26] in a line: Drug level in normal rhesus monkey white matter assessed as standard uptake value at 96.3 MBq, iv after 57.5 mins by microPET. The settings on record: in vivo.
Series [27] is described as follows: Drug level in normal rhesus monkey parietal cortex assessed as standard uptake value at 81.2 MBq, iv after 3.5 mins by microPET. Particulars: in vivo.
Series [28] is described as follows: Drug level in normal rhesus monkey parietal cortex assessed as standard uptake value at 81.2 MBq, iv after 105 mins by microPET. The settings on record: in vivo, 1.75 h.
The nature of series [29]: Drug level in normal rhesus monkey parietal cortex assessed as standard uptake value at 81.2 MBq, iv after 145 mins by microPET. The settings on record: in vivo.
Series [30] in a line: Drug level in normal rhesus monkey white matter assessed as standard uptake value at 81.2 MBq, iv after 37.5 mins by microPET. The settings on record: in vivo, 0.625 h.
A short description of series [31]: Drug level in normal rhesus monkey thalamus assessed as standard uptake value at 81.2 MBq, iv after 17.5 mins by microPET. The settings on record: in vivo.
Series [32] is described as follows: Drug level in normal rhesus monkey cerebellum assessed as standard uptake value at 81.2 MBq, iv after 145 mins by microPET. The settings on record: in vivo. A digest of the protocol:
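One normal rhesus monkey, each tracer given iv via the vena saphena (81.2, 96.3 or 109.4 MBq), with 1 day between tracer injections. Dynamic brain μPET over 180 min used frames of 5 × 60 s, 5 × 120 s, 9 × 300 s and 12 × 600 s. Images were reconstructed by filtered back projection with a RAMP filter. Regional time-activity curves were expressed as SUV.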

The nature of series [33]: Drug level in normal rhesus monkey frontal cortex assessed as standard uptake value at 81.2 MBq, iv after 0.5 mins by microPET. The settings on record: in vivo. Put shortly:
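Single normal rhesus monkey; each tracer given iv via the vena saphena, with 1 day between tracer injections. Dynamic μPET ran 180 min (5×60 s, 5×120 s, 9×300 s, 12×600 s). Images were reconstructed by filtered back projection with a RAMP filter. Regional time-activity curves were expressed as SUV.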

The nature of series [34]: Drug level in normal rhesus monkey frontal cortex assessed as standard uptake value at 81.2 MBq, iv after 14 mins by microPET. Particulars: in vivo.
A short description of series [35]: Drug level in normal rhesus monkey frontal cortex assessed as standard uptake value at 81.2 MBq, iv after 22.5 mins by microPET. Particulars: in vivo, 0.375 h.

`[11CH3]Nc1ccc(-c2nc3ccc(O)cc3s2)cc1` [PITTSBURGH COMPOUND B]: the SUV in series [1] is 1.502; in series [2] it was 0.866; in series [3], 0.478; in [4], 1.05; in series [5], 0.834; in series [6], 0.742.

As for `Nc1ccc2nc(-c3ccc([18F])cc3)sc2c1`, the SUV in [7] is on record as 4.78; in series [8], 4.73; in [9], 4.66; in series [10], 5.59; in series [11] it was 5.18; in [12], 4.13. Moreover, the SUV in series [13] was -0.01; in series [14], 1.98; in series [15], 2.22; in series [16] it was 5.1; in series [17] it was 4.38; in [18], 3.56.

As for `CN(C)c1ccc2nc(-c3ccc([18F])cc3)sc2c1`, the SUV in series [19] turned out to be 2.38; in series [20], 2.21; in series [21] it was 1.97; in series [22], 1.86; in series [23], 1.83; in [24], 2.06. Besides, the SUV in series [25] was 1.96; in [26] it was 1.37.

As to `CNc1ccc2nc(-c3ccc([18F])cc3)sc2c1`, the SUV in series [27] is reported as 4.897; in series [28], 2.784; in series [29] it was 2.565; in [30], 3.78; in [31], 5.379; in [32] it was 1.602. Further, the SUV in series [33] is 0.756; in [34] it was 6.096; in series [35] it was 5.717.
